The source made the active and inactive calls. The calls are words filed in the database; no cut-off is given here. Some results are limits rather than exact numbers.

What is called IC50 is the concentration that inhibits the measured activity by half. What is called ED50 is the dose that gives a 50% effect, or the effect in half of the subjects.

The test system of the first test is Mus musculus. The experiment in a line: Suppression of serum TNF-alpha level in LPS-challenged BALB/c mouse endotoxin shock model at 0.1 to 3 mg/kg, iv. It is filed as functional, organism-based.
Details: not given
The gist of the method:
(§1)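 Female BALB/c mice (6-week-old) received compound iv at 0.1–3 mg/kg in 10% glucuronylglucosyl-β-cyclodextrin, 1 h before LPS 7 mg/kg ip. Serum was collected at 1 h for TNF-α, 2 h for IL-6 and 6 h for IL-1β, then assayed by ELISA. n = 8 mice; means ± SE; one-tailed Williams or Shirley-Williams test versus vehicle.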
Regarding `CCOC(=O)C1=CCCC[C@H]1S(=O)(=O)Nc1ccc(F)cc1Cl` [RESATORVID], the result was Active.

The test system of a further test is RAW264.7. As to the kind of experiment: Inhibition of LPS-induced IL6 production in mouse RAW264.7 cells by ELISA. Type of test: functional, cell-based.
Details: not given
A digest of the protocol: (§2)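 RAW264.7 cells (grown in RPMI1640 with 10% heat-inactivated FBS) were seeded at 1 × 10⁵ cells/well and left overnight. They were then stimulated with 10 ng/mL LPS (E. coli O111:B4) plus a range of compound concentrations for 20 h at 37 °C in phenol red-free RPMI1640 with 1% FBS. TNF-α and IL-6 in the supernatant were measured by ELISA.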
`CCOC(=O)C1=CCCCC1S(=O)(=O)Nc1ccc(F)cc1Cl` (stereo unspecified) gave an IC50 of 2.5 nM.

On to `CCOC(=O)C1=CCCC[C@@H]1S(=O)(=O)Nc1ccc(F)cc1Cl`, for which the IC50 was determined as 480 nM.

`CCOC(=O)C1=CCCC[C@H]1S(=O)(=O)Nc1ccc(F)cc1Cl` [RESATORVID] displayed a half-inhibitory concentration (IC50) of 1.3 nM.

Regarding `CCOC(=O)C1=CCCCC1S(=O)(=O)Nc1ccc(Cl)cc1F` (stereo unspecified), the 50% inhibitory concentration (IC50) stood at 170 nM.

Another test has as its system Mus musculus. The experiment in a line: Survival of LPS-challenged intravenously dosed BALB/c mouse endotoxin shock model. It is filed as functional. Conditions: iv. The gist of the method: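 Female BALB/c mice (6-week-old, 15-21 g), acclimated at least one week. Compound dissolved in 10% (w/v) glucuronylglucosyl-β-cyclodextrin sodium salt, given iv at 0.3-3 mg/kg 1 h before lethal LPS (E. coli O111:B4, 7 mg/kg ip, in saline). Survival recorded for 7 days; 10 mice per group; Tarone's test with simple closed step-down method vs vehicle; ED50 as minimum effective dose.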
As for `CCOC(=O)C1=CCCC[C@H]1S(=O)(=O)Nc1ccc(F)cc1Cl` [RESATORVID], the ED50 is 0.3 mg/kg.

A further test deals with Mus musculus. As to the kind of experiment: Survival of LPS-challenged BALB/c mouse endotoxin shock model at 3 mg/kg, iv. It is filed as functional, organism-based. Details: dose 3 mg/kg.
Details: not given
The gist of the method:
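Female BALB/c mice (6-week-old, acclimated at least 1 week) were given compound iv in 10% glucuronylglucosyl-β-cyclodextrin 1 h before a lethal LPS challenge (7 mg/kg ip). Survival was recorded for 7 days, with 10 mice per group. Survival was analysed by Tarone's test with a closed step-down method versus vehicle.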
In the case of `CCOC(=O)C1=CCCC[C@H]1S(=O)(=O)Nc1ccc(F)cc1Cl` [RESATORVID], the result was Active.

For a further test, the system named is Mus musculus. As to the kind of experiment: Suppression of serum nitric oxide level in LPS-challenged BALB/c mouse endotoxin shock model at 0.1 to 3 mg/kg, iv. It is filed as functional, organism-based.
Details: not given
A digest of the protocol:
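Female BALB/c mice were dosed iv at 0.1–3 mg/kg (10% glucuronylglucosyl-β-cyclodextrin vehicle) 1 h before LPS 7 mg/kg ip. Serum was taken at 6 h. Nitrate was reduced to nitrite with Aspergillus nitrate reductase and β-NADPH for 20 min, then read with DAN/HCl and NaOH fluorescence (ex 355/em 460 nm) against a sodium nitrite standard curve. n = 8 mice; means ± SE.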
With `CCOC(=O)C1=CCCC[C@H]1S(=O)(=O)Nc1ccc(F)cc1Cl` [RESATORVID], the result was Active.

In the next test the test system is Mus musculus. The experiment in a line: Suppression of serum IL1-beta level in LPS-challenged BALB/c mouse endotoxin shock model at 0.1 to 3 mg/kg, iv.
Details: not given
Type of test: functional, organism-based. A digest of the protocol:
as §1
For `CCOC(=O)C1=CCCC[C@H]1S(=O)(=O)Nc1ccc(F)cc1Cl` [RESATORVID], the outcome was Active.

In the next test the test system is RAW264.7. As to the kind of experiment: Inhibition of LPS-induced nitric oxide production in mouse RAW264.7 cells. Type of test: functional, cell-based.
Details: not given
A digest of the protocol:
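RAW264.7 macrophages were plated at 1 × 10⁵ cells/well and cultured overnight. Cells were exposed to 10 ng/mL LPS with graded compound concentrations for 20 h at 37 °C, 5% CO₂, in phenol red-free RPMI1640 containing 1% heat-inactivated FBS. Supernatant nitrite was read fluorometrically with DAN followed by NaOH (ex 355/em 460 nm). IC50 is the concentration halving NO versus control; mean ± SD of two or three experiments.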
As for `CCOC(=O)C1=CCCCC1S(=O)(=O)N(C)c1ccc(Cl)cc1F` (stereo unspecified), the concentration for half-maximal inhibition (IC50) came to 230 nM.

For `O=C(OCCO)C1=CCCCC1S(=O)(=O)Nc1ccc(F)cc1F` (stereo unspecified), 330 nM corresponded to half-maximal inhibition (IC50).

On to `CCOC(=O)C1=CCCCC1S(=O)(=O)Nc1nncs1` (stereo unspecified), for which the IC50 is over 10000 nM.

In the case of `CCCCOC(=O)C1=CCCCC1S(=O)(=O)Nc1ccc(F)cc1F` (stereo unspecified), 140 nM corresponded to half-maximal inhibition (IC50).

In turn, `CCOC(=O)C1=CCCCC1S(=O)(=O)Nc1ccc(F)cc1Cl` (stereo unspecified) came in with an IC50 of 3.2 nM.

In turn, `CCOC(=O)C1=CCCCC1S(=O)(=O)Nc1ccccc1Cl` (stereo unspecified) had a half-inhibitory concentration (IC50) of 12 nM.

Compound `CCOC(=O)C1=CCCCC1S(=O)(=O)Nc1ccc(Cl)cc1Cl` (stereo unspecified) yielded an IC50 of 20 nM.

In the case of `CCOC(=O)C1=CCCC[C@@H]1S(=O)(=O)Nc1ccc(F)cc1Cl`, the half-inhibitory concentration (IC50) amounted to 640 nM.

As for `CCOC(=O)C1=CCCCC1S(=O)(=O)Nc1ccccc1CC` (stereo unspecified), 130 nM corresponded to half-maximal inhibition (IC50).

Take `CCOC(=O)C1=CCCC[C@H]1S(=O)(=O)Nc1ccc(F)cc1Cl` [RESATORVID]: the half-inhibitory concentration (IC50) turned out to be 1.8 nM.

As for `CCOC(=O)C1=C(S(=O)(=O)Nc2ccccc2)CCCC1`, the IC50 was over 8200 nM.

The compound `CCOC(=O)C1=CCCCC1S(=O)(=O)Nc1c(F)cccc1F` (stereo unspecified) returned an IC50 of 160 nM.

Take `CC(C)OC(=O)C1=CCCCC1S(=O)(=O)Nc1ccc(F)cc1F` (stereo unspecified): the IC50 was 110 nM.

As for `CCOC(=O)C1=CCCCC1S(=O)(=O)Nc1cccc(Cl)c1` (stereo unspecified), half-maximal inhibition (IC50) required 66 nM.

Turning to `CCOC(=O)C1=CCCCC1S(=O)(=O)Nc1cccc(F)c1F` (stereo unspecified), the IC50 amounted to 140 nM.

On to `CCOC(=O)C1=CCCCC1S(=O)(=O)Nc1ccccc1` (stereo unspecified), for which the IC50 was found to be 260 nM.

Compound `CCOC(=O)C1=CCCCC1S(=O)(=O)Nc1ccc(F)cc1` (stereo unspecified) came in with an IC50 of 110 nM.

`COC(=O)C1=CCCCC1S(=O)(=O)Nc1ccc(F)cc1F` (stereo unspecified) showed an IC50 of 57 nM.

Compound `CCOC(=O)C1=CCCCCC1S(=O)(=O)Nc1ccc(F)cc1Cl` (stereo unspecified) returned an IC50 of 240 nM.

As to `CCOC(=O)C1=CCCCC1S(=O)(=O)Nc1ccc(F)cc1F` (stereo unspecified), the concentration for half-maximal inhibition (IC50) was determined as 16 nM.

Compound `CCOC(=O)C1=CCCCC1S(=O)(=O)Nc1cc(F)c(F)cc1F` (stereo unspecified) gave a half-maximal inhibitory concentration (IC50) of 30 nM.

The compound `CCOC(=O)C1=CCCCC1S(=O)(=O)Nc1ccc(Cl)cc1` (stereo unspecified) showed a concentration for half-maximal inhibition (IC50) of 400 nM.

Consider `CCOC(=O)C1=CCCCC1S(=O)(=O)Nc1cccc(F)c1` (stereo unspecified), for which 150 nM corresponded to half-maximal inhibition (IC50).

Compound `CCOC(=O)C1=C(S(=O)(=O)Nc2ccc(Cl)cc2F)CCCC1` returned an IC50 of 1700 nM.

Compound `CCOC(=O)C1=CCCCC1S(=O)(=O)Nc1ccc(Cl)cc1F` (stereo unspecified) yielded a half-inhibitory concentration (IC50) of 160 nM.

Consider `CCOC(=O)C1=C(S(=O)(=O)Nc2ccc(F)cc2)CCCC1`, for which the half-maximal inhibitory concentration (IC50) was determined as 1400 nM.

As to `CCOC(=O)c1ccccc1S(=O)(=O)Nc1ccc(F)cc1Cl`, the IC50 is over 10000 nM.

For the compound `CCOC(=O)C1=CCCCC1S(=O)(=O)Nc1nccs1` (stereo unspecified), the 50% inhibitory concentration (IC50) is over 10000 nM.

`CC(C)COC(=O)C1=CCCCC1S(=O)(=O)Nc1ccc(F)cc1F` (stereo unspecified) returned an IC50 of 49 nM.

Consider `CCOC(=O)C1=CCCCC1S(=O)(=O)Nc1ccc(C)cc1Cl` (stereo unspecified), for which 41 nM corresponded to half-maximal inhibition (IC50).

Turning to `CCOC(=O)C1=CCCCC1S(=O)(=O)Nc1ccc(C#N)cc1Cl` (stereo unspecified), half-maximal inhibition (IC50) required 1600 nM.

Take `CCCOC(=O)C1=CCCCC1S(=O)(=O)Nc1ccc(F)cc1F` (stereo unspecified): the midpoint of inhibition, the IC50, lay at 29 nM.

As to `CCOC(=O)C1=CCCCC1S(=O)(=O)Nc1ccccc1C(=O)OC` (stereo unspecified), the half-inhibitory concentration (IC50) stood at 1100 nM.

As for `O=C1C2=C(CCCC2)S(=O)(=O)N1c1ccc(F)cc1`, the IC50 came out at 4100 nM.

Regarding `CCOC(=O)C1=CCCC1S(=O)(=O)Nc1ccc(F)cc1Cl` (stereo unspecified), the IC50 is 110 nM.

Turning to `C/C=C(\C(=O)OCC)C(CCC)S(=O)(=O)Nc1ccc(F)cc1Cl` (stereo unspecified), the half-inhibitory concentration (IC50) worked out at 2600 nM.

`CCOC(=O)C1=CCCCC1S(=O)(=O)Nc1ccccc1F` (stereo unspecified) yielded an IC50 of 75 nM.

The test system of another test is RAW264.7. As to the kind of experiment: Inhibition of LPS-induced TNFalpha production in mouse RAW264.7 cells by ELISA. It is filed as functional, cell-based.
Details: not given
The gist of the method: as §2
Compound `CCOC(=O)C1=CCCCC1S(=O)(=O)Nc1ccc(F)cc1Cl` (stereo unspecified) showed an IC50 of 3.4 nM.

As to `CCOC(=O)C1=CCCC[C@@H]1S(=O)(=O)Nc1ccc(F)cc1Cl`, the IC50 was 740 nM.

For `CCOC(=O)C1=CCCC[C@H]1S(=O)(=O)Nc1ccc(F)cc1Cl` [RESATORVID], the IC50 is 1.9 nM.

As to `CCOC(=O)C1=CCCCC1S(=O)(=O)Nc1ccc(Cl)cc1F` (stereo unspecified), the IC50 came out at 230 nM.

Another test has as its system Mus musculus. The experiment in a line: Suppression of serum IL6 level in LPS-challenged BALB/c mouse endotoxin shock model at 0.1 to 3 mg/kg, iv. Type of test: functional, organism-based.
Details: not given
A digest of the protocol: as §1
Turning to `CCOC(=O)C1=CCCC[C@H]1S(=O)(=O)Nc1ccc(F)cc1Cl` [RESATORVID], the outcome was Active.

The record behind these values is ChEMBL document CHEMBL1140297, “Discovery of novel and potent small-molecule inhibitors of NO and cytokine production as antisepsis agents: synthesis and biological activity of alkyl 6-(N-substituted sulfamoyl)cyclohex-1-ene-1-carboxylate” (J Med Chem, 2005).
